DENV2 CPE rescue: inhibitors of DENV2 cytopathic effect. actives 1.7% (n = 350,000). DENV2-infected cells, cytopathic effect rescue, plate reader. AID 651640. CPE inhibition, % at 9.99 µM; in the data active means CPE inhibition above about 20%, passing the limit was not always enough; tested in BHK-21 cells;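 further: 0% = median of neutral control wells and 100% = median of positive control wells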
Ecoli rRNA inh: inhibits bacterial ribosomal RNA function over humanized ribosomes | actives 1.6% (n = 350,000) | GFP signal change (wild-type ribosome), % (concentration not given with the values) | E. coli WT GFP vs humanized-ribosome RFP mutants, fluorescence, 24 h; hits give low values; DMSO median 0, no signal -100;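 active means significant combined selectivity score with lowered wild-type GFP, culture density cut under 30%, mutant RFP and density less affected; inactive means any of these conditions unmet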
Cneo AK release: Cryptococcus neoformans lysis via adenylate kinase release | actives 0.2% (n = 360,000) | AID 651654 | lysis activity, % at 15 µM | C. neoformans lysis, adenylate kinase release luminescence, 4 h; normalised: neutral wells 0, clomiphene wells 100;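 active means mean lysis activity across replicates of at least 80%, whatever share of replicates individually reach that level; inactive means mean lysis activity below 80%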
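Schedule: static 4 h at 37 °C with compound, 1 h detection; system: C. neoformans cells; benchmarks: Clomiphene as positive control; buffer or medium: fresh YPD medium; measure: luminescence rise reflecting yeast cell lysis; measured by: luminescent adenylate kinase detection reagent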
PfHsp90 set2: inhibits growth of yeast expressing Plasmodium falciparum Hsp90; S. cerevisiae expressing PfHsp90, BacTiter-Glo ATP, 48 h; yeast lacking PDR1 and PDR3 efflux regulators; inhibition, % at 9.4 µM; actives 0.32% (n = 310,000); AID 504621;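 active means every replicate shows inhibition above about 80%, whatever the replicate mean, limit read from the data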;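 further: 0% = DMSO neutral controls and 100% = 20 µM radicicol positive controls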
MLL AF4-AF9 inh: blocks AF4 peptide binding to human AF9. P42568. AlphaScreen, biotin-AF4 peptide binding to FLAG-AF9. inhibition, % at 10 µM. actives 0.47% (n = 350,000);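 active means every replicate reaching a set inhibition limit, whatever the replicate mean, cut at about 25% in these data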;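 further: 0% = plate neutral control median and 100% = total signal loss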
Target sequence (P42568 whole entry, looked up): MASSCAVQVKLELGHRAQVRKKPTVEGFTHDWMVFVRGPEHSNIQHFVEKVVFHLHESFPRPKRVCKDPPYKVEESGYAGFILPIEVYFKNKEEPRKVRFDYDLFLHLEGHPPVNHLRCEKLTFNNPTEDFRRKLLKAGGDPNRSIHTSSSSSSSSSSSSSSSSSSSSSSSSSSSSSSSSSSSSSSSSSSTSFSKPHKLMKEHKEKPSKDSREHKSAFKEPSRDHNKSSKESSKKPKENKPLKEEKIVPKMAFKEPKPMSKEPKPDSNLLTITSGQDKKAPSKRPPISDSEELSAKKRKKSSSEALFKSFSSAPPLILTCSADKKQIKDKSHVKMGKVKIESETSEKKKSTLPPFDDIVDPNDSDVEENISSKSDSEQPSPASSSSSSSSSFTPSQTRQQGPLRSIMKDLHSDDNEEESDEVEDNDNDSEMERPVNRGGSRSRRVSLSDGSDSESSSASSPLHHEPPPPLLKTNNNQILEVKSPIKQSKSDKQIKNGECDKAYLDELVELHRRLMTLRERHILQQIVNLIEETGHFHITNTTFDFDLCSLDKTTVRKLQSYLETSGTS
S100A4 inh HTS: S100A4-myosin IIA interaction inhibition | P26447 | S100A4/TAMRA-MyoIIA peptide fluorescence polarization | inhibition, % at 10.7 µM | actives 0.14% (n = 360,000) | AID 652163;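 active means mean inhibition of at least 70% across replicates, with every replicate also reaching that level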
Target sequence (P26447 whole entry, looked up): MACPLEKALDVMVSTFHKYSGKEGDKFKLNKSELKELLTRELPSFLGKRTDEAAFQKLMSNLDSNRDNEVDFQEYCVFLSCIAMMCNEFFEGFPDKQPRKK
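Material: human S100A4 monomer with TAMRA-labelled myosin IIA peptide; buffer or medium: HEPES pH 7.2 with CaCl2, KCl, NaCl, DTT, Triton; compound dosing: one concentration per compound; schedule: 5 min incubation before reading; benchmarks: neutral control DMSO, positive control TFP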
* = called active by the depositor; ! = not active in a repeat. Most compounds without a hit are left out; they make up all but 3.2% or so of the library.

`CCCn1nnnc1NCc1ccc(Cl)cc1Cl` gave DENV2 CPE rescue 2, Ecoli rRNA inh -29*, Cneo AK release -4, MLL AF4-AF9 inh -1 and S100A4 inh HTS -1.
For CCCC(=O)Nc1ccc2c(c1)C(=O)N(C)C[C@@H](OC)[C@@H](C)CN(Cc1cccc(F)c1)[C@H](C)CO2 the results were DENV2 CPE rescue -3, Ecoli rRNA inh -4, Cneo AK release -4, MLL AF4-AF9 inh 1 and S100A4 inh HTS 1.
C[C@@H]1CCCCO[C@@H](CN(C)CC2CCCCC2)[C@H](C)CN([C@H](C)CO)C(=O)c2cc(NC(=O)c3ccccc3)ccc2O1 was read as Ecoli rRNA inh -7, Cneo AK release 53, MLL AF4-AF9 inh 27* and S100A4 inh HTS 6.
Screening CCOC(=O)c1sc2nc(NC(=O)C(C)(C)C)sc2c1C returned DENV2 CPE rescue 1, Ecoli rRNA inh -20*, Cneo AK release -2, PfHsp90 set2 0, MLL AF4-AF9 inh -12 and S100A4 inh HTS -1.
COc1ccc2c3c([nH]c2c1)[C@@H](CO)N(C(=O)c1ccccn1)CC31CCN(C(=O)C2CCCC2)CC1 was read as DENV2 CPE rescue 23*, Ecoli rRNA inh -3, MLL AF4-AF9 inh 0 and S100A4 inh HTS -2.
For CCCCCn1c(=N)n(CC(O)COc2ccccc2OC)c2ccccc21 (configuration not stated) the results were DENV2 CPE rescue 3, Ecoli rRNA inh -23, Cneo AK release 0, PfHsp90 set2 3, MLL AF4-AF9 inh 50*! and S100A4 inh HTS 6.
Screening O=C(CCN1C(=O)/C(=C/c2cccs2)SC1=S)NC1=NCCS1 returned PfHsp90 set2 106*.
Screening C/C=C/c1ccc2c(c1)[C@H]1[C@H](CCN1C(=O)C1CC1)[C@@H](CO)N2 returned DENV2 CPE rescue 7, Ecoli rRNA inh 1, MLL AF4-AF9 inh 0 and S100A4 inh HTS 15.
`CCC(=O)Nc1ccc2c(c1)OC[C@@H](C)N(C(=O)Nc1ccccc1F)C[C@@H](C)[C@H](OC)CN(C)C2=O` gave DENV2 CPE rescue 22*, Ecoli rRNA inh 1, Cneo AK release 0, MLL AF4-AF9 inh -1 and S100A4 inh HTS 7.
For O=C(Nc1ccccc1)c1ccc(-c2ccc([N+](=O)[O-])cc2)o1 the results were DENV2 CPE rescue 4, Ecoli rRNA inh -11, PfHsp90 set2 -16, MLL AF4-AF9 inh -9 and S100A4 inh HTS -1.
Screening O=C(O)COc1ccccc1C=NNc1ccc([N+](=O)[O-])cc1S(=O)(=O)Nc1ccc(Cl)cc1 returned DENV2 CPE rescue -3, Ecoli rRNA inh -23, Cneo AK release 2, PfHsp90 set2 -45, MLL AF4-AF9 inh -1 and S100A4 inh HTS -12.
COc1ccccc1N1CCN(Cc2cnc3ccc(Cl)cn23)CC1 was read as DENV2 CPE rescue 32*, Ecoli rRNA inh 3, Cneo AK release 2, PfHsp90 set2 24, MLL AF4-AF9 inh 0 and S100A4 inh HTS -2.
Screening O=[N+]([O-])c1ccc(NN=Cc2cccc3ccccc23)nc1 returned DENV2 CPE rescue -6, Ecoli rRNA inh -2, Cneo AK release 1, PfHsp90 set2 2, MLL AF4-AF9 inh 0 and S100A4 inh HTS -5.
CN1c2ccc(-c3cccc(F)c3)cc2[C@@H]2[C@@H](CCN2S(=O)(=O)c2cccc(F)c2)[C@@H]1CO was read as DENV2 CPE rescue 14, Ecoli rRNA inh -2, Cneo AK release -3, MLL AF4-AF9 inh 0 and S100A4 inh HTS 0.
For Cc1cnccc1CN(C)Cc1cn(C)nc1-c1ccc(Oc2ccccc2)cc1 the results were DENV2 CPE rescue -2, Ecoli rRNA inh -57, PfHsp90 set2 3, MLL AF4-AF9 inh 3 and S100A4 inh HTS 0.
`O=C(Cc1ccccn1)N[C@H]1C=C[C@H](CC(=O)N2CCCCC2)O[C@H]1CO` gave DENV2 CPE rescue 2, Ecoli rRNA inh -3, Cneo AK release 0, MLL AF4-AF9 inh 0 and S100A4 inh HTS -3.
Screening O=C(C1CCOCC1)N1C[C@H]2[C@@H](c3ccccc31)[C@@H](CO)N2Cc1ccccc1Cl returned DENV2 CPE rescue 15, Ecoli rRNA inh -7, Cneo AK release 100*, MLL AF4-AF9 inh -3 and S100A4 inh HTS 5.
C[C@@H]1CN([C@@H](C)CO)S(=O)(=O)c2ccc(C3=CCCC3)cc2O[C@H]1CN(C)S(C)(=O)=O was read as Ecoli rRNA inh 2.
Screening COc1ccccc1N1CCN(Cc2ccc(C(=O)O)cc2)CC1 returned DENV2 CPE rescue 0, Ecoli rRNA inh 14, Cneo AK release 1, PfHsp90 set2 17, MLL AF4-AF9 inh -4 and S100A4 inh HTS -3.
For CO[C@@H]1CN(C)C(=O)c2ccc(NC(=O)C3CC3)cc2OC[C@@H](C)N(CCC(F)(F)F)C[C@@H]1C the results were DENV2 CPE rescue 2, Ecoli rRNA inh -9, Cneo AK release -2, MLL AF4-AF9 inh 1 and S100A4 inh HTS 0.
CC(C)C#Cc1ccc2c(c1)O[C@@H](CN(C)C(=O)c1cccc(F)c1)[C@H](C)CN([C@H](C)CO)S2(=O)=O was read as DENV2 CPE rescue -7, Ecoli rRNA inh -2, Cneo AK release -1, MLL AF4-AF9 inh -6 and S100A4 inh HTS 1.
For O=C(NCCCn1ccnc1)c1sc2cccc(F)c2c1Cl the results were Cneo AK release 4 and PfHsp90 set2 -4.
`CCNC(=O)[C@H]1[C@H](CO)[C@H]2Cn3c(ccc(-c4ccc(OC)cc4)c3=O)[C@@H]1N2CC` gave DENV2 CPE rescue 79*, Ecoli rRNA inh -1, Cneo AK release 40, MLL AF4-AF9 inh -2 and S100A4 inh HTS 4.
Screening CC(C)NC(=O)NCC[C@H]1CC[C@H](NC(=O)CN(C)C)[C@H](CO)O1 returned DENV2 CPE rescue -5, Ecoli rRNA inh -1, Cneo AK release 102*, MLL AF4-AF9 inh 1 and S100A4 inh HTS 3.
For CC(=O)Nc1ccc(S(=O)(=O)N(Cc2cccnc2)Cc2cc3ccccc3[nH]c2=O)cc1 the results were DENV2 CPE rescue 17, Ecoli rRNA inh -6, Cneo AK release 0, PfHsp90 set2 11, MLL AF4-AF9 inh 0 and S100A4 inh HTS -6.
`CC(C)Cn1c(N)c(C(=O)COC(=O)c2ccccc2Cl)c(=O)n(C)c1=O` gave DENV2 CPE rescue 0, Ecoli rRNA inh -35, PfHsp90 set2 -41, MLL AF4-AF9 inh 0 and S100A4 inh HTS -9.

High-throughput results deposited in PubChem BioAssay by Broad Institute.
